Among the data in the RNAGym collection of RNA variant scans (doi:10.1002/anie.201605470) are self-cleavage values, retold here.

B1: Osa-1-4 twister ribozyme (parent)
chain: CCGCCUAACACUGCCAAUGCCGGUCCCAAGCCCGGAUAAAAGUGGAGGGGGCGG

Variants of B1 are the subject of the data set. Put plainly: self-cleavage, relative activity (ratio to wild type); higher = more cleavage; co-transcriptional. In a few lines:
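The 48 positions downstream of the cleavage site in a DNA template for a 54-nucleotide Oryza sativa twister ribozyme carried 97 % wild-type base and 1 % of each other base. After in vitro transcription (2 h, 37 °C) with co-transcriptional self-cleavage, the RNA was reverse-transcribed with a template-switching oligonucleotide, PCR-amplified and deep-sequenced. Relative activity is the fraction cleaved, judged by reads with or without upstream sequence and normalised to wild type.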
Consider CCGCCUAACACUGCGAAUGCCGGUCCCAAGCCCGGGUAAAAGUGGAGGGGGCGG [A36G C15G], for which the self-cleavage came to 0.84. As to CCGCCUAACACUGCAAAUGCCGGUCCCAAGCCCGGGUAAAAGUGGAGGGGGCGG [A36G C15A], the self-cleavage is 0.85. On to CCGCCUAAUACUGCCAAUGCCGGUCCCAAGCCCGGGUAAAAGUGGAGGGGGCGG [A36G C9U], for which the self-cleavage is 0.77. As to CCGCCUAAGACUGCCAAUGCCGGUCCCAAGCCCGGGUAAAAGUGGAGGGGGCGG [A36G C9G], the self-cleavage is 0.89. The result for CCGCCUAAAACUGCCAAUGCCGGUCCCAAGCCCGGGUAAAAGUGGAGGGGGCGG [A36G C9A] reads 0.53. For CCGCCUAACACUGCCAAUGCCGGUCCCAAGCCCGGCAAAAAGUGGAGGGGGCGG [A36C U37A], the self-cleavage worked out at 0.53.

Consider CCGCCUAACACUGCCAAUGCCGGUCCCAAGCCCGGCCAAAAGUGGAGGGGGCGG [A36C U37C], for which the self-cleavage came out at 0.98. As to CCGCCUAACACUGCCAAUGCCGGUCCCAAGCCCGGCGAAAAGUGGAGGGGGCGG [A36C U37G], the self-cleavage was found to be 0.93. The figure for CCGCCUAACACUGUCAAUGCCGGUCCCAAGCCCGGGUAAAAGUGGAGGGGGCGG [A36G C14U] is 0.88.

For the variant CCGCCUAACACUGGCAAUGCCGGUCCCAAGCCCGGGUAAAAGUGGAGGGGGCGG [A36G C14G], the self-cleavage amounted to 0.37. The figure for CCGCCUAACACUGACAAUGCCGGUCCCAAGCCCGGGUAAAAGUGGAGGGGGCGG [A36G C14A] is 0.19; for CCGCCUAACACUGCCAAUGCCGGUCCCAAGCACGGGUAAAAGUGGAGGGGGCGG [A36G C32A] it is 0.09; for CCGCCUAACACUGCCAAUGCCGGUCCCAAGCGCGGGUAAAAGUGGAGGGGGCGG [A36G C32G] it is 0.16.

On to CCGCCUAACACUGCCAAUGCCGGUCCCAAGCUCGGGUAAAAGUGGAGGGGGCGG [A36G C32U], for which the self-cleavage is 0.17. With CCGCCUAACACUGCCAAUGCCGGUCCCAAGCCCGGGUAAGAGUGGAGGGGGCGG [A36G A40G], the self-cleavage amounted to 0.95.

For the variant CCGCCUAACACUGCCAAUGCCGGUCCCAAGCCCGGGUAAUAGUGGAGGGGGCGG [A36G A40U], the self-cleavage amounted to 0.96. Regarding CCGCCUAACACUGCCAAUGCCGGUCCCAAGCCCGGGUAACAGUGGAGGGGGCGG [A36G A40C], the self-cleavage amounted to 0.1. CCGCCUAACACUGCCAAUGCCGGGCCCAAGCCCGGCUAAAAGUGGAGGGGGCGG [A36C U24G]: the self-cleavage was 0.03. Consider CCGCCUAACACUGCCAAUGCCGGCCCCAAGCCCGGCUAAAAGUGGAGGGGGCGG [A36C U24C], for which the self-cleavage stood at 0.07.

For the variant CCGCCUAACACUGCCAAUGCCGGACCCAAGCCCGGCUAAAAGUGGAGGGGGCGG [A36C U24A], the self-cleavage stood at 0.06. Consider CCGCCUAACACUGCCAAUGCCGGUCCCAAGUCCGGGUAAAAGUGGAGGGGGCGG [A36G C31U], for which the self-cleavage worked out at 1.01. In the case of CCGCCUAACACUGCCAAUGCCGGUCCCAAGACCGGGUAAAAGUGGAGGGGGCGG [A36G C31A], the self-cleavage stood at 0.04.

In the case of CCGCCUAACACUGCCAAUGCCGGUCCCAAGGCCGGGUAAAAGUGGAGGGGGCGG [A36G C31G], the self-cleavage worked out at 0.16. The figure for CCGCCUAACACUGCCAAUGCCGGUCCCAAGCCCGGCUAAAAGUGGAGGGGGCAG [A36C G53A] is 0.19; for CCGCCUAACACUGCCAAUGCCGGUCCCAAGCCCGGCUAAAAGUGGAGGGGGCCG [A36C G53C] it is 0.06; for CCGCCUAACACUGCCAAUGCCGGUCCCAAGCCCGGCUAAAAGUGGAGGGGGCUG [A36C G53U] it is 0.13.

On to CCGCCUAACACGGCCAAUGCCGGUCCCAAGCCCGGCUAAAAGUGGAGGGGGCGG [A36C U12G], for which the self-cleavage was 0.13. Consider CCGCCUAACACCGCCAAUGCCGGUCCCAAGCCCGGCUAAAAGUGGAGGGGGCGG [A36C U12C], for which the self-cleavage stood at 0.08. Consider CCGCCUAACACAGCCAAUGCCGGUCCCAAGCCCGGCUAAAAGUGGAGGGGGCGG [A36C U12A], for which the self-cleavage was 0.13. Turning to CCGCCUAACAGUGCCAAUGCCGGUCCCAAGCCCGGGUAAAAGUGGAGGGGGCGG [A36G C11G], the self-cleavage came out at 0.73.

Take CCGCCUAACAUUGCCAAUGCCGGUCCCAAGCCCGGGUAAAAGUGGAGGGGGCGG [A36G C11U]: the self-cleavage stood at 0.93.

As to CCGCCUAACAAUGCCAAUGCCGGUCCCAAGCCCGGGUAAAAGUGGAGGGGGCGG [A36G C11A], the self-cleavage was 0.85. For CCGCCUAACACUGCCAAUGCAGGUCCCAAGCCCGGGUAAAAGUGGAGGGGGCGG [A36G C21A], the self-cleavage came out at 0.64.

With CCGCCUAACACUGCCAAUGCUGGUCCCAAGCCCGGGUAAAAGUGGAGGGGGCGG [A36G C21U], the self-cleavage stood at 1.02.

Regarding CCGCCUAACACUGCCAAUGCGGGUCCCAAGCCCGGGUAAAAGUGGAGGGGGCGG [A36G C21G], the self-cleavage is 0.1.

CCGCCUAACACUGCCAAUGCCGGUCCCAAGCCCGGCUAAAAGUGGACGGGGCGG [A36C G47C]: the self-cleavage amounted to 0.06. The result for CCGCCUAACACUGCCAAUGCCGGUCCCAAGCCCGGCUAAAAGUGGAAGGGGCGG [A36C G47A] reads 0.07.

Take CCGCCUAACACUGCCAAUGCCGGUCCCAAGCCCGGCUAAAAGUGGAUGGGGCGG [A36C G47U]: the self-cleavage was 0.07.

Turning to CCGCCUAACACUGCCAAUGCCGGUCCCAAGCCAGGGUAAAAGUGGAGGGGGCGG [A36G C33A], the self-cleavage came to 0.14.

With CCGCCUAACACUGCCAAUGGCGGUCCCAAGCCCGGGUAAAAGUGGAGGGGGCGG [A36G C20G], the self-cleavage is 0.12. Consider CCGCCUAACACUGCCAAUGUCGGUCCCAAGCCCGGGUAAAAGUGGAGGGGGCGG [A36G C20U], for which the self-cleavage came out at 0.99. As for CCGCCUAACACUGCCAAUGACGGUCCCAAGCCCGGGUAAAAGUGGAGGGGGCGG [A36G C20A], the self-cleavage turned out to be 0.87. In the case of CCGCCUAACACUGCCAAUGCCGGUCCCAAGCCCGGCUAAAAGUGGAGGGAGCGG [A36C G50A], the self-cleavage was 0.77. CCGCCUAACACUGCCAAUGCCGGUCCCAAGCCCGGCUAAAAGUGGAGGGCGCGG [A36C G50C]: the self-cleavage was 0.22. Regarding CCGCCUAACACUGCCAAUGCCGGUCCCAAGCCCGGCUAAAAGUGGAGGGUGCGG [A36C G50U], the self-cleavage is 0.37. On to CCGCCUAACACUGCCAAUGCCGGUCCCAAGCCCGGGUAAAAGUGGAGGGGGCGG [A36G], for which the self-cleavage worked out at 1.03. In the case of CCGCCUAACACUGCCAAUGCCGGUCCCAAGCCCGGCUAAAAGUGGAGGAGGCGG [A36C G49A], the self-cleavage was 0.06. In the case of CCGCCUAACACUGCCAAUGCCGGUCCCAAGCCCGGCUAAAAGUGGAGGUGGCGG [A36C G49U], the self-cleavage is 0.06. Consider CCGCCUAACACUGCCAAUGCCGGUCCCAAGCCCGGCUAAAAGUGGAGGCGGCGG [A36C G49C], for which the self-cleavage was 0.06.
